Measured values published in ChEMBL document CHEMBL4376814, “Novel cyclin-dependent kinase 9 (CDK9) inhibitor with suppression of cancer stemness activity against non-small-cell lung cancer” (Eur J Med Chem, 2019).

What was measured:
[1] = molecular target: T1, CDK4/Cyclin D3 (Homo sapiens) (UniProt P11802+P30281); experiment: Inhibition of recombinant full-length human CDK4/cyclinD3 at 500 nM using Rb fragment as substrate measured after 40 mins in presence of [gamma33P]ATP by scintillation counting method relative to control; type: protein-complex assay
Outline: (§1)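 Percent inhibition of kinase activity at a single compound concentration, measured by the outsourced Eurofins KinaseProfiler panel. Values are the mean of two independent experiments.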

[2] = molecular target: T2, CDK6/cyclin D3 (Homo sapiens) (UniProt P30281+Q00534); experiment: Inhibition of recombinant full-length human CDK6/cyclinD3 at 1 uM using histone H1 as substrate measured after 40 mins in presence of [gamma33P]ATP by scintillation counting method relative to control; type: protein-complex assay; outline: as §1
[3] = molecular target: T3, CDK9/cyclin T1 (Homo sapiens) (UniProt O60563+P50750); experiment: Inhibition of recombinant full-length human CDK9/cyclinT1 at 500 nM using KTFCGTPEYLAPEVRREPRILSEEEQEMFRDFDYIADWC peptide as substrate measured after 40 mins in presence of [gamma33P]ATP by scintillation counting method relative to control; type: protein-complex assay; outline: as §1
[4] = molecular target: T2, CDK6/cyclin D3 (Homo sapiens); experiment: Inhibition of recombinant full-length human CDK6/cyclinD3 at 500 nM using histone H1 as substrate measured after 40 mins in presence of [gamma33P]ATP by scintillation counting method relative to control; type: protein-complex assay; outline: as §1
[5] = molecular target: T3, CDK9/cyclin T1 (Homo sapiens); experiment: Inhibition of recombinant full-length human CDK9/cyclinT1 at 1 uM using KTFCGTPEYLAPEVRREPRILSEEEQEMFRDFDYIADWC peptide as substrate measured after 40 mins in presence of [gamma33P]ATP by scintillation counting method relative to control; type: protein-complex assay; outline: as §1
A549 [6] = experiment: Antiproliferative activity against human A549 cells assessed as inhibition of cell viability at 1 uM after 72 hrs by CCK-8 assay relative to control; type: functional; settings: A549, 72 h
Outline: (§2)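 Single-concentration viability screen using CCK-8. Cells were seeded at 3000/well and treated for 72 h. A450 read after 1-4 h with reagent. Percent inhibition calculated against untreated control and blank wells as (Ac−As)/(Ac−Ab)×100%.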

A549 [7] = experiment: Antiproliferative activity against human A549 cells assessed as inhibition of cell viability at 10 uM after 72 hrs by CCK-8 assay relative to control; type: functional; settings: A549, 72 h; outline: as §2
[8] = molecular target: T1, CDK4/Cyclin D3 (Homo sapiens); experiment: Inhibition of recombinant full-length human CDK4/cyclinD3 at 1 uM using Rb fragment as substrate measured after 40 mins in presence of [gamma33P]ATP by scintillation counting method relative to control; type: protein-complex assay; outline: as §1
NCI-H1299 [9] = experiment: Antiproliferative activity against human H1299 cells assessed as inhibition of cell viability at 10 uM after 72 hrs by CCK-8 assay relative to control; type: functional; settings: NCI-H1299, 72 h; outline: as §2
NCI-H1299 [10] = experiment: Antiproliferative activity against human H1299 cells assessed as inhibition of cell viability at 1 uM after 72 hrs by CCK-8 assay relative to control; type: functional; settings: NCI-H1299, 72 h; outline: as §2
CDK9/cyclin T1 = CDK9/cyclin T1 (Homo sapiens, UniProt P50750); experiment: Inhibition of recombinant full-length human CDK9/cyclinT1 using KTFCGTPEYLAPEVRREPRILSEEEQEMFRDFDYIADWC peptide as substrate measured after 40 mins in presence of [gamma33P]ATP by scintillation counting method; type: protein-complex assay
Chain of CDK9/cyclin T1 (O60563 whole entry): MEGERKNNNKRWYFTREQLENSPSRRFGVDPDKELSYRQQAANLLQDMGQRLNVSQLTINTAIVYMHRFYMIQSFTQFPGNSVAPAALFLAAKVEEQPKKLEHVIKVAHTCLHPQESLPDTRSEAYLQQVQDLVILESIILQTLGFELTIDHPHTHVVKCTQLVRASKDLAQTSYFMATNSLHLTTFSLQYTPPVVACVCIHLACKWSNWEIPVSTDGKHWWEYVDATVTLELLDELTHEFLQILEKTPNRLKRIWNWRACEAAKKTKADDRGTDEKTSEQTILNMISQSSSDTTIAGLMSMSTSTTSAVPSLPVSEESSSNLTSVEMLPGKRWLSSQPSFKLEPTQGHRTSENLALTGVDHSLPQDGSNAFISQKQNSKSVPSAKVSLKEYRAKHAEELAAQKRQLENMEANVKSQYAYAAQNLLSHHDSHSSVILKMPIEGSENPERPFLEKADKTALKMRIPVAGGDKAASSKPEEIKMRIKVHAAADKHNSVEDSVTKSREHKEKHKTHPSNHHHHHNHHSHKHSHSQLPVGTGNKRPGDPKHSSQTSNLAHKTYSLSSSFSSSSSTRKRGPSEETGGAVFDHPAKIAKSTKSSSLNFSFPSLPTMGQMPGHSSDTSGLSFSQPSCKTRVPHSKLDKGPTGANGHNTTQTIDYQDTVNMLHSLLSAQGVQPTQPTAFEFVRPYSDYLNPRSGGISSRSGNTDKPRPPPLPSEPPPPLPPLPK
Chain of CDK9/cyclin T1 (P50750 whole entry): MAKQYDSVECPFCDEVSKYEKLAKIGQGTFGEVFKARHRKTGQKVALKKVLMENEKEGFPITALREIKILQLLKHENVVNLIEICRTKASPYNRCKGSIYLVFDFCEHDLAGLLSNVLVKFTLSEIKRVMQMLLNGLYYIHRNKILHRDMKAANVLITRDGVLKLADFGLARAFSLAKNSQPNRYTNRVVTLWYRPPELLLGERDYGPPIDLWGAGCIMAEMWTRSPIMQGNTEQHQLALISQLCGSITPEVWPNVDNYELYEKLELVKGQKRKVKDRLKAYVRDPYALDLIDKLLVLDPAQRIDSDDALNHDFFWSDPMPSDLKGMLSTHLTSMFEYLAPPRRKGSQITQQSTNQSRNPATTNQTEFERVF
Outline: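 IC50 against CDK9/cyclin T1, determined by the outsourced Eurofins KinaseProfiler service. Values are the mean of two independent experiments.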

[11] = molecular target: T3, CDK9/cyclin T1 (Homo sapiens); experiment: Potency index, ratio of ribociclib IC50 to compound IC50 for inhibition of recombinant full-length human CDK9/cyclinT1; type: protein-complex assay
MCF7 [12] = experiment: Antiproliferative activity against human MCF7 cells assessed as inhibition of cell viability at 10 uM after 72 hrs by CCK-8 assay relative to control; type: functional; settings: MCF7, 72 h; outline: as §2
SiHa [13] = experiment: Antiproliferative activity against human SiHa cells assessed as inhibition of cell viability at 500 nM after 72 hrs by CCK-8 assay relative to control; type: functional; outline: as §2
MCF7 [14] = experiment: Antiproliferative activity against human MCF7 cells assessed as inhibition of cell viability at 500 nM after 72 hrs by CCK-8 assay relative to control; type: functional; settings: MCF7, 72 h; outline: as §2
HepG2 [15] = experiment: Antiproliferative activity against human HepG2 cells assessed as inhibition of cell viability at 10 uM after 72 hrs by CCK-8 assay relative to control; type: functional; settings: HepG2, 72 h; outline: as §2
HepG2 [16] = experiment: Antiproliferative activity against human HepG2 cells assessed as inhibition of cell viability at 500 nM after 72 hrs by CCK-8 assay relative to control; type: functional; settings: HepG2, 72 h; outline: as §2
SiHa [17] = experiment: Antiproliferative activity against human SiHa cells assessed as inhibition of cell viability at 10 uM after 72 hrs by CCK-8 assay relative to control; type: functional; outline: as §2

Structure (SMILES)	inhibition [1]	inhibition [2]	inhibition [3]	inhibition [4]	inhibition [5]	inhibition at 1 µM (A549 [6])	inhibition at 10 µM (A549 [7])	inhibition [8]	inhibition at 10 µM (NCI-H1299 [9])	inhibition at 1 µM (NCI-H1299 [10])	IC50 (CDK9/cyclin T1)	Ratio IC50 [11]	inhibition at 10 µM (MCF7 [12])	inhibition at 0.5 µM (SiHa [13])	inhibition at 0.5 µM (MCF7 [14])	inhibition at 10 µM (HepG2 [15])	inhibition at 0.5 µM (HepG2 [16])	inhibition at 10 µM (SiHa [17])
CN(C)C(=O)c1cc2cnc(Nc3ccc(C(=O)NCCCCCCN=C=S)cc3F)nc2n1C1CCCC1	68%	78%	95%	34%	94%	-11.8%	22.9%	89%	77.6%	29.1%	34 nM	–	–	–	–	–	–	–
CN(C)C(=O)c1cc2cnc(Nc3ccc(C(=O)NCCCCN=C=S)cc3F)nc2n1C1CCCC1	76%	86%	97%	38%	96%	-7%	24.4%	89%	78.9%	28.7%	6 nM	–	–	–	–	–	–	–
CN(C)C(=O)c1cc2cnc(Nc3ccc(S(=O)(=O)NCCCCCCN=C=S)cc3)nc2n1C1CCCC1	78%	81%	98%	41%	96%	49.5%	101%	89%	70.6%	42.4%	9 nM	> 20	–	–	–	–	–	–
CN(C)C(=O)c1cc2cnc(Nc3ccc(C(=O)NCCCCCN=C=S)cc3F)nc2n1C1CCCC1	72%	81%	96%	30%	96%	-1.6%	15.6%	86%	86.7%	36.1%	11 nM	–	–	–	–	–	–	–
CN(C)C(=O)c1cc2cnc(Nc3ccc(C(=O)NCCCN=C=S)cc3O)nc2n1C1CCCC1	–	68%	90%	21%	94%	55.9%	73%	46%	24.2%	10.3%	68 nM	–	–	–	–	–	–	–
CN(C)C(=O)c1cc2cnc(Nc3ccc(NC(=O)CCCCCCCN=C=S)cc3F)nc2n1C1CCCC1	62%	49%	96%	–	95%	8.65%	94.1%	72%	14%	7.5%	25 nM	–	–	–	–	–	–	–
CN(C)C(=O)c1cc2cnc(Nc3ccc(S(=O)(=O)NCCCCCCCN=C=S)cc3)nc2n1C1CCCC1	84%	77%	97%	45%	97%	32.6%	101%	86%	83%	58.9%	9 nM	> 20	–	–	–	–	–	–
CN(C)C(=O)c1cc2cnc(Nc3cccc(NC(=O)CCCCCCCN=C=S)c3)nc2n1C1CCCC1	59%	74%	98%	23%	96%	44.6%	96.7%	80%	86.9%	50.6%	15 nM	–	–	–	–	–	–	–
CN(C)C(=O)c1cc2cnc(Nc3ccc(C(=O)NCCCCCCCN=C=S)cc3)nc2n1C1CCCC1	74%	85%	99%	56%	97%	73.7%	101%	83%	107%	75.7%	12 nM	–	99%	90%	85%	89%	68%	95%
CN(C)C(=O)c1cc2cnc(Nc3ccc(C(=O)NCCCCN=C=S)cc3O)nc2n1C1CCCC1	–	61%	89%	–	91%	30.3%	41.7%	55%	51.8%	10.7%	42 nM	–	–	–	–	–	–	–
CN(C)C(=O)c1cc2cnc(Nc3ccc(C(=O)NCCCN=C=S)cc3F)nc2n1C1CCCC1	75%	82%	98%	41%	97%	16.7%	60.2%	86%	78.5%	9.27%	10 nM	–	–	–	–	–	–	–
CN(C)C(=O)c1cc2cnc(Nc3ccc(C(=O)NCCCCCCCN=C=S)cc3F)nc2n1C1CCCC1	60%	52%	90%	–	92%	0.05%	12.7%	67%	35.8%	-9.23%	50 nM	–	–	–	–	–	–	–
